Compound activity from PubChem BioAssay.
RTF Ca sens act = cardiac RTF calcium sensitization. P19429+P45379. IANBD-labeled TnC RTF fluorescence at EC20 calcium; 0% EC20 calcium, 100% full calcium. activation, % at 7.2 µM. 0.24% of 340,000 active. AID 493008;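 active = activation above the mean over all tested compounds plus 3 SD, cut at about 30% in these data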;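 also: rise in fluorescence read as greater calcium sensitivity of cardiac thin filaments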
DDE Tn6 FP inh = DD(E)-Tn6 binding inhibition, primary FP screen | Fibrin DD(E) TRITC-Tn6 fluorescence polarization displacement | inhibition, % at 8.3 µM | P02675 | 0.21% of 370,000 active | AID 720509;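 active = inhibition above a per-campaign cutoff: mean of compounds within control limits plus 3 SD, cut at about 15% in these data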;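 also: 0% = median of all compound wells on the plate and 100% = blocking peptide control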
Target sequence (P02675 whole entry, looked up): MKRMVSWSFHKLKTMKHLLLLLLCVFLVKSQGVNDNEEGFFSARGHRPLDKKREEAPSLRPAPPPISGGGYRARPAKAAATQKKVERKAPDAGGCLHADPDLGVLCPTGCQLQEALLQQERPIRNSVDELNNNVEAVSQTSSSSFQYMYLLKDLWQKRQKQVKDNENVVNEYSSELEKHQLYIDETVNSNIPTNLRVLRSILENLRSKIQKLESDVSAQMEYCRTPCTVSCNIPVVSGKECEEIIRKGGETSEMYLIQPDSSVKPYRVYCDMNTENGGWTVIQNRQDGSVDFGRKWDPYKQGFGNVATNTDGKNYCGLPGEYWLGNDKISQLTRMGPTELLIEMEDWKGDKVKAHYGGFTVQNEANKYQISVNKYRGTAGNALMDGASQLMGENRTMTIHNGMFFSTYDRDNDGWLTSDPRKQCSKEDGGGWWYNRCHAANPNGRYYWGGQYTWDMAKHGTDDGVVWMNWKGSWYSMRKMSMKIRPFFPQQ
RTF Ca sens inh = cardiac RTF calcium desensitization | inhibition, % at 7.15 µM | AID 493244 | P19429+P45379 | IANBD-labeled cardiac RTF, Ca2+ fluorescence | 0.12% of 340,000 active;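 active = inhibition above the mean inhibition of all tested compounds plus 3 SD, cut at about 17% in these data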;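 also: assay run at fixed EC70 calcium of 1.6 mM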
DDE Tn7 FP inh = disrupts Tn7 cyclic peptide binding to fibrin D-Dimer-E complex. 0.13% of 370,000 active. P02675. AID 720508. FP displacement of FITC-Tn7 peptide from fibrin DD(E); 0% = median of compound wells per plate. inhibition, % at 8.3 µM;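 active = inhibition above the mean of compounds falling within the control limits plus 3 SD of them, cut at about 14% in these data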;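 also: 0% = plate median of compound wells and 100% = 10 µM Aha-Tn7 peptide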
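Assay system: human fibrin DD(E). Input: DD(E) 2 µM final. Medium: Tris buffer with calcium and detergent, pH 7.8. Compound dosing: single point at 8.3 µM. Timing: 10 min plus 3 h, room temperature. Technique: fluorescence polarization of the labelled Tn7 tracer. Read-out: percent inhibition. Replicates: singlicate testing.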
CRFBP-R2 agonist = agonists of human CRF-binding protein/CRF-R2 receptor complex; HEK293 CRF-R2/CRF-BP, calcium dye fluorescence (FLIPR); percent of saturating CRF peptide response; activation, % at 13.2 µM; 0.46% of 350,000 active; AID 588473;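 active = activation of at least 50%, plus an integration ratio under a set limit after plate pattern correction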;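 also: plate controls were neutral control wells without compound for no effect and CRF at EC100 for full effect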
CRFR2-BP antag = antagonists of CRF-binding protein/CRF-R2 receptor complex | AID 588475 | 0.59% of 350,000 active | inhibition, % at 11.8 µM | HEK293 CRF-R2/CRF-BP, CRF-induced calcium fluorescence;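 active = inhibition of the ligand-induced calcium signal above about 50% at the single tested concentration, limit read from the data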
* marks the source's active call; other numbers are inactive results; nt = no result given. Shown are actives, neighbours in structure and some others; about 1.4% of the full set was active somewhere.

SMILES	RTF Ca sens act	DDE Tn6 FP inh	RTF Ca sens inh	DDE Tn7 FP inh	CRFBP-R2 agonist	CRFR2-BP antag
O=C1S/C(=C/c2ccc(N3CCOCC3)o2)C(=O)N1Cc1c(F)cccc1Cl	145*	3	-54	1	84*	-43
O=C(Nc1cc(S(=O)(=O)N2CCCCC2)ccc1O)c1ccccc1NS(=O)(=O)c1ccc(F)cc1	-7	2	-6	1	72*	8
Nc1[nH]c(C(=O)c2ccccc2)c(-c2cccc(C(F)(F)F)c2)c1C(=O)c1c[nH]c2ccccc12	nt	-12	nt	-1	nt	nt
C[C@H]1[C@@H](OC(=O)N2CCN(c3ccccc3)CC2)CC[C@@]23CCCN2C(=O)CCC[C@@H]13	nt	2	nt	1	nt	nt
O=C(Nc1cccc(Cl)c1)O[C@@H]1CC[C@@]23CCCN2C(=O)CCC[C@H]3C1	nt	1	nt	-5	nt	nt
COCC(=O)N1[C@H](CO)[C@@H](c2ccc(-c3cccnc3)cc2)[C@H]1CN(C)S(=O)(=O)c1ccccc1[N+](=O)[O-]	nt	-4	nt	-1	nt	nt
COc1cc(NC(=O)c2ccc3c(c2)C(=O)N(CCC(C)C)C3=O)c(C(=O)O)cc1OC	-5	-5	-8	3	10	51*
CCCCC(=O)N(C)c1c(CC)nc2c(OCCOc3ccccc3)cccn12	nt	0	nt	6	nt	nt
Clc1ccc(-c2csc(N3CCOCC3)n2)cc1	-2	4	0	0	-7	77*
S=C(NCCc1ccccc1)N1CCC2CC1c1c(Cl)cccc12 (stereo not given)	nt	6	nt	4	2	51*
CCCCC1OC23CCCCC2C(C#N)(C#N)C1(C#N)C(=N)O3 (stereo not given)	46*	10	-32	-1	4	-12
OC(c1ccccc1)(c1ccccc1)C1CCN(CCCNc2ccc(Cl)cc2Cl)CC1	nt	1	nt	2	nt	nt
CCN(CC)C(=O)C1=C(C)N(Cc2ccc(OC)cc2)C(=O)C(CC(=O)NCc2cccs2)C1 (stereo not given)	nt	0	nt	-4	-1	9
O=C1NC(=Nc2ccccc2Cl)S/C1=C\c1cc([N+](=O)[O-])ccc1O	29	-3	-49	-1	61*	-44
COc1ccc2cc(C(=O)N3CCN(Cc4ccc5c(c4)OCO5)CC3)[nH]c2c1	2	-4	1	2	0	50*
Cc1ccc(NC(=O)CN2C(=O)S/C(=C/c3ccc(-c4cc(C(=O)O)ccc4C)o3)C2=O)cc1C	15	2	-6	3	18	-22
C=C1CCC[C@]2(C)C[C@H]3OC(=O)C(CNC(CC)CO)[C@H]3CC12 (stereo not given in full)	-1	-2	-12	2	2	-3
COc1ccc(C(=O)Nc2cc(C(C)=O)c(C)oc2=O)cc1	0	0	-11	1	0	-47
COc1ccc(/C=C/C(=O)OCC(=O)NCCCc2ccccc2)cc1OC	0	-3	-6	4	-1	-1
COc1ccc(C2CCC3(CCC(=O)N3CCO)CC2)cc1 (stereo not given)	nt	2	nt	3	nt	nt
Cc1cc(C)c(CN2CCN(C(=O)CC[C@H]3O[C@@H](n4cnc5c(NC(=O)c6ccccc6)ncnc54)[C@H](O)[C@@H]3O)CC2)c(C)c1	nt	-5	nt	3	nt	nt
CCCCC(=O)N1CCN(C(=O)c2ccc3c(c2)nc(C)n3C2CCCC2)CC1	nt	5	nt	-2	nt	nt
COc1ccc(NC(=O)C(=O)NNC(=O)c2cccs2)c(OC)c1	-7	-9	-1	-1	-5	75*
Cn1c(-c2ccc(C=O)s2)nc2c3ccccc3c3ccccc3c21	81*	3	-14	-2	112*	-122
O=c1[nH][nH]cc1C=Nc1ccc(Cl)cc1	-6	-4	-1	3	-1	72*
SMILES	RTF Ca sens act	DDE Tn6 FP inh	RTF Ca sens inh	DDE Tn7 FP inh	CRFBP-R2 agonist	CRFR2-BP antag
CCOC(=O)C(Cc1ccccc1)NC(=O)CCc1nnc2ccc(N3CCCCC3)nn12 (stereo not given)	3	-16	-10	-1	-5	0
Cc1c(Cl)cnc(NC(=O)COC(=O)c2cccc(S(=O)(=O)N3CCOCC3)c2)c1Cl	nt	2	nt	0	1	-5
Cc1ccc(-n2c3nc(=O)[nH]c(=O)c-3cc3cc([N+](=O)[O-])ccc32)cc1C	-1	-9	2	-3	58*	-73
O=[N+]([O-])c1c(Nc2ccc(O)cc2)cc(Cl)c2nonc12	-8	2	1	-4	-2	67*
CCC(=O)N(Cc1c(C)nn(-c2ccccc2)c1Cl)c1ccc(Cl)cc1	1	6	2	2	-2	68*
COC(=O)[C@]12CCCCC=C1N(Cc1ccc(OC)cc1)C(=O)[C@@H]2CC(=O)NCCc1ccccc1OC	nt	14	nt	11	nt	nt
COc1ccc(CN(C)Cc2nc3scc(-c4ccccc4)c3c(=O)[nH]2)cc1OC	0	0	-18	0	0	60*
CC(=O)N[C@H]1C[C@@H]1c1ccccc1	-5	-4	-11	3	-2	61*
O=C(C[n+]1ccc2ccccc2c1)c1cccc2ccccc12	0	0	-13	1	0	2
COc1cc(C2C3CN(C)CC=C3C(C#N)=C(N)C2(C#N)C#N)ccc1OC(C)C (stereo not given)	42*	1	-27	-5	16	-14
CCOc1cccc(CNc2ccc(O)cc2)c1OCc1ccc(Cl)cc1Cl	4	28*	-2	0	1	-8
COc1ccc(CN(CC#Cc2ccccc2)Cc2ccccc2)c(OC)c1	nt	-11	nt	-3	nt	nt
O=C(c1ccc(Cl)c(S(=O)(=O)N2CCCCCC2)c1)N1CCCC(C(F)(F)F)C1 (stereo not given)	-9	2	-19	-5	1	0
Nc1nn(S(=O)(=O)c2ccccc2)cc1-c1ccc([N+](=O)[O-])cc1	-10	2	2	-5	-1	50*
COc1cccc(CN2CCN(S(=O)(=O)c3ccc(NC(C)=O)cc3)CC2)c1OC	1	-8	-1	-4	1	6
COC1=CC(=Cc2c(N)n3nc(CC(=O)N4CCOCC4)sc3nc2=O)C=C(OC)C1=O	12	0	-8	-7	151*	-109
COc1cc2c(cc1OC)-c1cc(Nc3ccc(C(=O)O)cc3)nc(=O)n1CC2	0	7	1	3	0	117*
CC(C)c1ccc[n+](-c2nc([O-])sc2C=O)c1	nt	-10	nt	9	-2	1
CCCCCCC/C=C(\C)[C@@H](O)[C@@H](C)C(=O)N1CCC[C@@H]1C(=O)O	nt	10	nt	-7	nt	nt
Cc1ccc(S(=O)(=O)N(Cc2ccc(Cl)cc2)c2ccccc2C(=O)O)cc1	-2	2	-4	-2	-1	-16
CN1/C(=C\C=C2/C(=O)Oc3ccccc3C2=O)C(C)(C)c2ccccc21	nt	-1	nt	-42	323*	-383
C=CCN(CC(=O)NCc1ccccc1)C(=O)c1csnn1	-3	8	-7	-2	4	87*
CC(C)n1nnnc1C1c2ccccc2C(=O)N1Cc1cccc(F)c1 (stereo not given)	nt	6	nt	0	nt	nt
